Sampled rows, rich in hits. Any-hit rate of the full collection: about 0.77%.
mIAP inh: mouse IAP inhibition; purified mouse IAP, CDP-Star luminescence, 30 min; 0.2% of 330,000 active; inhibition, % at 10 µM; AID 2806;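 active = inhibition of at least 40% at 10 µM in the primary screen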
hIAP act: human IAP activation; P09923; purified human IAP, CDP-Star luminescence, 30 min; hits give high values; 1 = vehicle-only enzyme, 0 = enzyme-free background; activation factor at 10 µM; 0.16% of 330,000 active;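 active = activation factor of the enzyme at least 2-fold when tested at 20 µM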
Target sequence (P09923 whole entry, looked up): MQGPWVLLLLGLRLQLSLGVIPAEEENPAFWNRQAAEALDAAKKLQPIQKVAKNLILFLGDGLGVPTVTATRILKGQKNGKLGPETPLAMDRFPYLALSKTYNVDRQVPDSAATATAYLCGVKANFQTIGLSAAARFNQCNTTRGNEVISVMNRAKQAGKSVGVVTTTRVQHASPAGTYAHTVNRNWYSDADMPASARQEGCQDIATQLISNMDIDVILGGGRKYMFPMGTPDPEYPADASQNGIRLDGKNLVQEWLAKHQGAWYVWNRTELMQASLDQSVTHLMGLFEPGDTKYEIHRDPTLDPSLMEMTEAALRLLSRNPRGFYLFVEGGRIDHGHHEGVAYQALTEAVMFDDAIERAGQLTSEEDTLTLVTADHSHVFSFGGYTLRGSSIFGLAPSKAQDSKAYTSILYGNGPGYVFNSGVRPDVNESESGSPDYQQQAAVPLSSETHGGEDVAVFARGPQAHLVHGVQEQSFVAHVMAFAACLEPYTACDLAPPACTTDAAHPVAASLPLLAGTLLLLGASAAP
bIAP inh: intestinal alkaline phosphatase (bovine) inhibition; purified bovine IAP, CDP-star luminescence, 30 min; inhibition, % at 20 µM; 190,000 tested, under 10 active; AID 1019;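 active = over 50% inhibition of intestinal alkaline phosphatase at 20 µM in the single-dose screen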
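System: purified bovine intestinal alkaline phosphatase (IAP) enzyme; Input: IAP diluted 1/65,000,000 in the well; Measured by: CDP-star luminescence signal; Compound dosing: 20 µM single dose; Incubation: 30 min reaction at room temperature.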
bIAP activator: intestinal alkaline phosphatase (bovine) activation | purified bovine IAP, CDP-star luminescence, 30 min; hits give high values; fold of DMSO-control signal, blank-subtracted | activation factor at 20 µM | 0.17% of 200,000 active | AID 1016;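 active = activation factor of 2 or more at 20 µM, a signal rise over negative controls twice the positive control's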
mIAP act: increases mouse intestinal alkaline phosphatase activity; muIAP, CDP-Star luminescence, 30 min; hits give high values; 1 = vehicle-only enzyme signal, 0 = enzyme-free wells; activation factor at 10 µM; 0.24% of 330,000 active; AID 2805;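 active = activation factor of at least 2 at 20 µM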
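System: mouse IAP enzyme. Reagent: CDP-Star chemiluminescent phosphatase substrate. Benchmarks: DMSO wells, no-enzyme wells. Times: 30 min enzyme-substrate-compound incubation at room temperature. Detection: luminescence from enzymatic CDP-Star hydrolysis. Doses: test compounds delivered from DMSO solution.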
hIAP inh: human IAP inhibition | P09923 | purified IAP, CDP-Star luminescence, 30 min | inhibition, % at 10 µM | 0.12% of 330,000 active | AID 2544;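 active = inhibition reaching a set limit with compound at 10 µM in the primary screen, cut at about 35% in these data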
hIAP act confirm: human IAP activation confirmation. purified IAP, CDP-Star luminescence, 30 min; hits give low values. 10% of 880 active. shares compounds with hIAP act. AID 434926. activation (%Activity, negative = activation), % at 8.3 µM;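 active = at least twofold enzyme activation in any of six single-dose repeats, which the averaged readout prints as negative percent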
A number is an active result; i = inactive; nt = not tested or not shown.

SMILES | mIAP inh | hIAP act | bIAP inh | bIAP activator | mIAP act | hIAP inh | hIAP act confirm
CC(=O)c1sc(NC(=O)CCCOc2ccc(Cl)cc2)nc1C | i | i | i | i | i | i | nt
COc1cccc(/C=N/NC(=O)N/N=C/c2cccc(OC)c2O)c1O | i | 2.5 | nt | nt | i | i | i
C=C1CCN([C@@H](CC(C)C)C(=O)NCc2ccc(Cl)cc2)S(=O)(=O)c2ccccc21 | 46 | i | nt | nt | i | i | nt
COc1ccc(CN2CCC(n3nccc3NC(=O)CCc3ccccc3)CC2)c(C)c1C | i | 2.31 | nt | nt | 2.05 | i | i
Cn1nc(C(=O)NNC(=O)c2ccc(Cl)c(S(N)(=O)=O)c2)c2ccccc2c1=O | i | 2.1 | nt | nt | i | i | i
CC(=O)Nc1nc(-c2ccc(Br)s2)cs1 | i | 2.2 | i | i | i | i | i
O=C(NC1CCCCC1)C1CC(=O)N(c2cccc([N+](=O)[O-])c2)C1 (configuration not stated) | i | i | i | i | i | i | nt
O=C(COC(=O)c1cccc(C(F)(F)F)c1)NC(=O)NC1CCCC1 | i | i | nt | nt | i | i | nt
O=C(c1ccco1)N(Cc1ccc(Cl)cc1)Cc1ccco1 | i | i | nt | nt | i | 38 | i
Cc1ccccc1OCc1nc2c3cnn(C)c3ncn2n1 | i | i | i | i | i | i | nt
COCc1ccccc1C1=CC(=O)C[C@H](c2ccc(F)cc2)C1 | i | i | nt | nt | i | i | nt
CC1(O)C(=O)C=C2C=C(c3ccc(C#N)cc3)OC=C2C1=O (configuration not stated) | i | i | nt | nt | i | i | nt
Cc1ccccc1/C=N/n1c(-c2cc(-c3ccccc3)n[nH]2)n[nH]c1=S | i | 2 | nt | nt | i | i | i
O=C(CN1C(=O)NC2(CCc3ccccc32)C1=O)NCC(=O)Nc1ccc(F)cc1 (configuration not stated) | i | i | nt | nt | i | i | nt
O=C(CSc1nc(-c2cccs2)cc(C(F)(F)F)n1)NCc1ccccc1 | i | i | i | i | i | 37 | i
NCCNc1ccc(C(=O)N2c3ccccc3Sc3ccccc32)cc1[N+](=O)[O-] | i | 3.46 | nt | nt | i | i | i
COc1ccc(N(CC(=O)NCC2CCCO2)C(=O)CCC(=O)Nc2cc(C)on2)cc1OC (configuration not stated) | i | i | nt | nt | i | i | nt
FC(F)Oc1ccc(NC(=S)NC2CCCCCCC2)cc1 | i | i | nt | nt | 2.6 | i | nt
CN(C(=O)CSc1ncccc1C(=O)O)c1ccccc1 | i | i | i | i | i | 36 | i
O=C(N/N=C/c1ccc[nH]1)c1cccc(Br)c1 | i | i | i | i | i | i | nt
COC(=O)CN=Cc1c(O)n(-c2ccc(Cl)cn2)c(=O)c2ccccc12 | i | i | i | i | i | i | nt
O=C(CN1C(=O)NC2(CCCCCC2)C1=O)NCc1ccccc1 | i | i | nt | nt | i | i | nt
O=C(NCc1ccccc1)NC12CC3CC(CC(C3)C1)C2 | i | i | nt | nt | i | i | nt
Cn1cnnc1SCC(=O)N1CCC(Cc2ccccc2)CC1 | i | i | i | 2.4 | i | i | nt
O=C(O)/C(=C\c1ccccc1)c1ccc2ccccc2c1 | i | i | nt | nt | i | 38 | i
SMILES | mIAP inh | hIAP act | bIAP inh | bIAP activator | mIAP act | hIAP inh | hIAP act confirm
COc1cc(CN2CCC(n3nccc3NC(=O)CCCc3ccccc3)CC2)ccc1F | i | 2.01 | nt | nt | i | i | i
CCc1ccc(/C=N/Nc2ncnc3nc[nH]c23)cc1 | i | 2.7 | nt | nt | i | i | i
COc1ccc(NC(=O)CSc2nnc(-c3cnccn3)n2C)cc1OC | i | i | nt | nt | i | i | nt
COc1cc(NC(=O)c2n[nH]c(=O)c3ccccc23)cc(OC)c1 | i | i | nt | nt | i | i | nt
Cc1ccc(NC(=O)c2nc[nH]c2C(=O)NCCCNC(=O)c2[nH]cnc2C(=O)Nc2ccc(C)cc2)cc1 | i | i | nt | nt | i | i | nt
COc1cccc(/C=N/NC(=O)CNC(=O)/C=C\c2ccccc2)c1O | i | 2.42 | nt | nt | i | i | i
COc1ccc(CNC(=O)c2cc(-c3cc(C)ccc3O)n[nH]2)cc1 | i | 2.4 | nt | nt | i | i | i
CC(=O)c1cccc(NC(=O)NC2CCCCCCC2)c1 | i | i | nt | nt | i | i | nt
CCCCCCCN1C/C=C\C(c2ccc(OC)cc2)N(Cc2ccc(F)cc2)C(=O)[C@H]1Cc1ccccc1 (some centres not stated) | i | i | nt | nt | i | i | nt
NS(=O)(=O)c1ccc(NC(=O)c2cc(-c3ccccc3O)n[nH]2)cc1 | i | 2 | nt | nt | i | i | i
Cc1ccccc1NC(=S)NCCSc1ccc(Cl)cc1 | i | i | nt | i | i | i | nt

Compound activity from PubChem.
